ChEMBL document CHEMBL1149082, “Discovery of novel thieno[2,3-d]pyrimidin-4-yl hydrazone-based inhibitors of Cyclin D1-CDK4: synthesis, biological evaluation, and structure-activity relationships” (Bioorg Med Chem Lett, 2009)
≈ marks a conversion by molar mass, not a printed value. Calls of active or inactive are those of the source. The rule behind the calls is not given here.

Columns and labels:
[1] = molecular target: Cyclin-dependent kinase 2 (Homo sapiens, UniProt P24941); assay: Inhibition of CDK2-mediated retinoblastoma protein phosphorylation by dose-response curve analysis
Outline: (§1)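 Kinase assay read as Rb phosphorylation by cyclin D1-CDK4 or cyclin E-CDK2. IC50 is the concentration (μg/mL) giving 50% inhibition of Rb phosphorylation, read from the dose-response curve. Values are means of at least two determinations.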

[2] = molecular target: T1, Cyclin-dependent kinase 4 (Homo sapiens, UniProt P11802); assay: Inhibition of CDK4-mediated retinoblastoma protein phosphorylation by dose-response curve analysis; outline: as §1
[3] = Aqueous solubility in water; assay type: physicochemical
PC-6 = assay: Antiproliferative activity against human PC6 cells by dose-response curve analysis; assay type: functional, cell-based
Outline: (§2)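 Cell growth inhibition measured from dose-response curves at ten concentrations. IC50 is the concentration giving 50% growth inhibition, read from these curves.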

WiDr = assay: Antiproliferative activity against human WiDr cells by MTT assay; assay type: functional, cell-based; outline: as §2
HCT-116 [4] = assay: Antiproliferative activity against human HCT116 cells by dose-response curve analysis; assay type: functional, cell-based; outline: as §2
MDA-MB-468 = assay: Antiproliferative activity against human MDA-MB-468 cells by MTT assay; assay type: functional, cell-based; outline: as §2
MDA-MB-231 = assay: Antiproliferative activity against human MDA-MB-231 cells by MTT assay; assay type: functional, cell-based; outline: as §2
DLD-1 = assay: Antiproliferative activity against human DLD1 cells by MTT assay; assay type: functional, cell-based; outline: as §2
HCT-116 [5] = assay: Antiproliferative activity against SN2-3-resistant human HCT116 cells by MTT assay; assay type: functional, cell-based; outline: as §2
MKN-28 = assay: Antiproliferative activity against human MKN28 cells by MTT assay; assay type: functional, cell-based; outline: as §2
P388 = assay: Antiproliferative activity against mouse P388 cells by MTT assay; assay type: functional, cell-based; outline: as §2
HCT-116 [6] = assay: Antiproliferative activity against docetaxal-resistant human HCT116 cells by MTT assay; assay type: functional, cell-based; outline: as §2
HCT-116 [7] = assay: Cell cycle arrest in human HCT116 cells assessed as increase in accumulation at G1 phase after 16 hrs by FACS analysis; assay type: functional, cell-based
Outline: (§3)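 HCT116 cells exposed to test compound at various concentrations for 16 hr, then collected. DNA content measured by flow cytometry to assign G1, S and G2/M fractions.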

[8] = Antiproliferative activity against mouse B16-BL6 cells by MTT assay; assay type: functional, cell-based; outline: as §2
[9] = molecular target: T1, Cyclin-dependent kinase 4; assay: Inhibition of CDK4-mediated retinoblastoma protein phosphorylation up to 20 ug/mL by dose-response curve analysis; outline: as §1
[10] = molecular target: T1, Cyclin-dependent kinase 4; assay: Inhibition of CDK4-mediated retinoblastoma protein phosphorylation up to 20 ug/mL by dose-response curve analysis
[11] = Solubility in 40% captisol; assay type: physicochemical
Mus musculus [12] = assay: Toxicity in nude mouse xenografted with human HCT116 cells assessed as maximum body weight loss at 200 mg/kg, po qd for 4 days; assay type: organism-based, HCT-116; set-up: dose 200 mg/kg, route oral; conditions: in vivo, 96 h
Outline: (§4)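 HCT116 solid tumours in mice. Hydrochloride salt dissolved in 40% Captisol, dosed 200 mg/kg once daily for 4 days (qdx4), i.v. or p.o. Read-outs: maximum inhibition rate of tumour volume, maximum body weight loss, and toxic deaths out of 5 mice.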

HCT-116 [13] = assay: Cell cycle arrest in human HCT116 cells assessed as accumulation at G1 phase at 500 ng/mL after 16 hrs by FACS analysis; assay type: functional; outline: as §3
HCT-116 [14] = assay: Cell cycle arrest in human HCT116 cells assessed as decrease in accumulation at G2/M phase at 500 ng/mL after 16 hrs by FACS analysis; assay type: functional, cell-based; outline: as §3
Mus musculus [15] = assay: Toxicity in nude mouse xenografted with human HCT116 cells assessed as death at 200 mg/kg, po qd for 4 days; assay type: organism-based, HCT-116; set-up: dose 200 mg/kg, route oral; conditions: in vivo, 96 h
Outline: (§5)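 Mice bearing HCT116 colon solid tumours (n=5 per group) dosed as the hydrochloride salt dissolved in 40% Captisol at 200 mg/kg once daily for 4 days (qdx4), i.v. or p.o. Toxicity recorded as the number of mice dead from toxicity over the number used, with maximum body-weight loss also noted.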

HCT-116 [16] = assay: Antitumor activity against human HCT116 cells xenografted in nude mouse assessed as maximum inhibition of […] growth at 200 mg/kg, po qd for 4 days; assay type: functional; conditions: HCT-116, 96 h; outline: as §4
Mus musculus [17] = assay: Toxicity in nude mouse xenografted with human HCT116 cells assessed as death at 200 mg/kg, iv qd for 4 days; assay type: organism-based, HCT-116; set-up: dose 200 mg/kg, route intravenous; conditions: in vivo, 96 h; outline: as §5
HCT-116 [18] = assay: Cell cycle arrest in human HCT116 cells assessed as decrease in accumulation at S phase at 500 ng/mL after 16 hrs by FACS analysis; assay type: functional, cell-based; outline: as §3
Mus musculus [19] = assay: Toxicity in nude mouse xenografted with human HCT116 cells assessed as maximum body weight loss at 200 mg/kg, iv qd for 4 days; assay type: organism-based, HCT-116; set-up: dose 200 mg/kg, route intravenous; conditions: in vivo, 96 h; outline: as §4
HCT-116 [20] = assay: Antitumor activity against human HCT116 cells xenografted in nude mouse assessed as maximum inhibition of […] growth at 200 mg/kg, iv qd for 4 days; assay type: functional; conditions: HCT-116, 96 h; outline: as §4

Compound | IC50 [1] [µM] | IC50 [2] [µM] | IC50 (HCT-116 [4]) [µg/mL] | IC50 (PC-6) [µg/mL] | other results
CCc1cc2c(N/N=C\c3cccs3)nc(C)nc2s1 | > 66.1 | > 66.1 | – | – | –
CC(C)c1cc2c(N/N=C\c3ccccc3)ncnc2s1 | 2.97 | 1.59 | – | 0.651 (≈ 2.2 µM) | –
CCc1cc2c(N/N=C\C(C)(C)C)ncnc2s1 | 14.5 | 16.8 | 1.66 (≈ 6.33 µM) | 1.55 (≈ 5.91 µM) | –
CC(C)c1cc2c(N/N=C\c3cccnc3)ncnc2s1 | 2.35 | 1.85 | – | 0.889 (≈ 2.99 µM) | –
CCc1cc2c(N/N=C\C3CC3)ncnc2s1 | 16.6 | 13 | – | – | –
CC(C)c1cc2c(N/N=C\c3ccco3)ncnc2s1 | 1.92 | 1.36 | – | 3.78 (≈ 13.2 µM) | –
CCc1cc2c(N/N=C\c3cccs3)nc(-c3ccccc3)nc2s1 | > 54.9 | > 54.9 | – | – | –
CC(C)c1cc2c(-n3ccc(-c4cccs4)n3)ncnc2s1 | > 61.3 | > 61.3 | – | – | Activity [9]: inactive
C/C(=N/Nc1ncnc2sc(C(C)C)cc12)c1cccs1 | 28.1 | 8.85 | – | – | –
CC(C)c1cc2c(N/N=C\c3ccncc3)ncnc2s1 | 1.11 | 0.807 | – | > 10 | –
C(=N/Nc1ncnc2sc3c(c12)CCCC3)/c1cccs1 | > 63.6 | > 63.6 | – | – | –
CC(C)c1cc2c(N/N=C\c3ccccn3)ncnc2s1 | 10.4 | 2.96 | 0.01 (≈ 0.0336 µM) | 0.003 (≈ 0.0101 µM) | –
CC(C)(C)c1cc2c(N/N=C\c3ccccn3)ncnc2s1 | 8.99 | 2.89 | 0.014 (≈ 0.045 µM) | 0.009 (≈ 0.0289 µM) | IC50 (WiDr): 0.019 µg/mL (≈ 0.061 µM); solubility [11]: Soluble; Activity (Mus musculus [12]): 4.6%; Activity (HCT-116 [13]): 64%; Activity (HCT-116 [14]): Active; IC50 (MDA-MB-468): 0.008 µg/mL (≈ 0.0257 µM); IC50 (MDA-MB-231): 0.019 µg/mL (≈ 0.061 µM); IC50 (DLD-1): 0.037 µg/mL (≈ 0.119 µM); Activity (Mus musculus [15]): Non-toxic; inhibition in vivo at 200 mg/kg (HCT-116 [16]): 54.1%; IC50 (HCT-116 [5]): 0.005 µg/mL (≈ 0.0161 µM); IC50 (MKN-28): 0.049 µg/mL (≈ 0.157 µM); Activity (Mus musculus [17]): Non-toxic; Activity (HCT-116 [18]): Active; IC50 (P388): 0.006 µg/mL (≈ 0.0193 µM); IC50 (HCT-116 [6]): 0.007 µg/mL (≈ 0.0225 µM); Activity (Mus musculus [19]): 22.6%; IC50 [8]: 0.045 µg/mL (≈ 0.145 µM); inhibition in vivo at 200 mg/kg (HCT-116 [20]): 67.9%

The next lines start with results.

IC50 [1] [µM] | IC50 [2] [µM] | IC50 (HCT-116 [4]) [µg/mL] | Compound | IC50 (PC-6) [µg/mL] | other results
1.16 | 0.165 | – | CC(C)c1cc2c(N/N=C\c3cccs3)ncnc2s1 | – | solubility [3]: < 0.1 µg/mL
> 72.9 | > 72.9 | – | Cc1csc2ncnc(N/N=C\c3cccs3)c12 | – | –
39.7 | 52.9 | – | CCc1c(C)sc2ncnc(N/N=C\c3cccs3)c12 | – | –
1.77 | 0.379 | – | CC(C)(C)c1cc2c(N/N=C\c3cccs3)ncnc2s1 | – | –
3.8 | 0.152 | 0.429 (≈ 1.16 µM) | CN(C)Cc1cccc(/C=N\Nc2ncnc3sc(C(C)(C)C)cc23)n1 | 0.381 (≈ 1.03 µM) | IC50 (WiDr): 0.889 µg/mL (≈ 2.41 µM); solubility [3]: 44 µg/mL (≈ 119 µM); IC50 (MDA-MB-468): 0.315 µg/mL (≈ 0.855 µM); IC50 (MDA-MB-231): 0.919 µg/mL (≈ 2.49 µM); IC50 (DLD-1): 0.506 µg/mL (≈ 1.37 µM); IC50 (HCT-116 [5]): 0.755 µg/mL (≈ 2.05 µM); IC50 (MKN-28): 1.39 µg/mL (≈ 3.77 µM); IC50 (P388): 0.37 µg/mL (≈ 1 µM); IC50 (HCT-116 [6]): 0.973 µg/mL (≈ 2.64 µM); Activity (HCT-116 [7]): Dose-dependent effect; IC50 [8]: 1.09 µg/mL (≈ 2.96 µM)
1.8 | 1.61 | – | CC(C)(C)c1cc2c(N/N=C\c3cccnc3)ncnc2s1 | 1.45 (≈ 4.66 µM) | –
6.15 | 1.03 | 0.039 (≈ 0.114 µM) | CC(C)(C)c1cc2c(N/N=C\c3cccc(CO)n3)ncnc2s1 | 0.034 (≈ 0.0996 µM) | –
3.81 | 2.6 | 1.61 (≈ 5.58 µM) | CCc1cc2c(N/N=C\c3cccs3)ncnc2s1 | 0.566 (≈ 1.96 µM) | IC50 (WiDr): 1.36 µg/mL (≈ 4.72 µM); IC50 (MDA-MB-468): 0.048 µg/mL (≈ 0.166 µM); IC50 (MDA-MB-231): 1.87 µg/mL (≈ 6.48 µM); IC50 (DLD-1): 1.12 µg/mL (≈ 3.88 µM); IC50 (HCT-116 [5]): 1.34 µg/mL (≈ 4.65 µM); IC50 (MKN-28): 2.86 µg/mL (≈ 9.92 µM); IC50 (P388): 1.01 µg/mL (≈ 3.5 µM); IC50 (HCT-116 [6]): 1.21 µg/mL (≈ 4.2 µM); IC50 [8]: 2.44 µg/mL (≈ 8.46 µM)
20 | 0.705 | 0.185 (≈ 0.522 µM) | CNCc1cccc(/C=N\Nc2ncnc3sc(C(C)(C)C)cc23)n1 | 0.189 (≈ 0.533 µM) | IC50 (WiDr): 0.263 µg/mL (≈ 0.742 µM); IC50 (MDA-MB-468): 0.159 µg/mL (≈ 0.449 µM); IC50 (MDA-MB-231): 0.279 µg/mL (≈ 0.787 µM); IC50 (DLD-1): 0.221 µg/mL (≈ 0.623 µM); IC50 (HCT-116 [5]): 0.269 µg/mL (≈ 0.759 µM); IC50 (MKN-28): 0.686 µg/mL (≈ 1.94 µM); IC50 (P388): 0.131 µg/mL (≈ 0.37 µM); IC50 (HCT-116 [6]): 0.29 µg/mL (≈ 0.818 µM); IC50 [8]: 0.379 µg/mL (≈ 1.07 µM)
21.2 | 1.6 | 0.268 (≈ 0.823 µM) | Cc1cccc(/C=N\Nc2ncnc3sc(C(C)(C)C)cc23)n1 | 0.258 (≈ 0.793 µM) | –
36.9 | 2.7 | 0.02 (≈ 0.0615 µM) | Cc1ccc(/C=N\Nc2ncnc3sc(C(C)(C)C)cc23)nc1 | 0.009 (≈ 0.0277 µM) | –
13.4 | 0.414 | 0.363 (≈ 0.884 µM) | CC(C)(C)c1cc2c(N/N=C\c3cccc(CN4CCOCC4)n3)ncnc2s1 | 0.261 (≈ 0.636 µM) | –
18.5 | > 57.1 | – | C(=N/Nc1ncnc2sc(Cc3ccccc3)cc12)/c1cccs1 | – | Activity [10]: inactive
10.6 | 1.73 | 0.059 (≈ 0.173 µM) | CC(C)(C)c1cc2c(N/N=C\c3cccc(CN)n3)ncnc2s1 | 0.036 (≈ 0.106 µM) | –
6.2 | 6.92 | – | Cc1cc2c(N/N=C\c3cccs3)ncnc2s1 | – | –
